PubChem BioAssay
Calls of active or inactive are those of the source.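 How the source made its calls: active means fluorescence slope after compound addition differing from the mean of all tested samples at 99.7% confidence, mostly higher but some lower; inactive means the rest.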

target: Muscarinic acetylcholine receptor M4 (Homo sapiens) (UniProt P08173); test: M4-linked GIRK flux change, two-sided – cell-based, HEK293 M4/GIRK, thallium flux, BTC-AM, M4 allosteric agonist project, primary screen (AID 625); conditions: at 10 µM, actives lie on both sides;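 further: thallium influx through GIRK channels coupled to M4 in HEK293 cells with BTC-AM dye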
Sequence (P08173 whole entry, looked up): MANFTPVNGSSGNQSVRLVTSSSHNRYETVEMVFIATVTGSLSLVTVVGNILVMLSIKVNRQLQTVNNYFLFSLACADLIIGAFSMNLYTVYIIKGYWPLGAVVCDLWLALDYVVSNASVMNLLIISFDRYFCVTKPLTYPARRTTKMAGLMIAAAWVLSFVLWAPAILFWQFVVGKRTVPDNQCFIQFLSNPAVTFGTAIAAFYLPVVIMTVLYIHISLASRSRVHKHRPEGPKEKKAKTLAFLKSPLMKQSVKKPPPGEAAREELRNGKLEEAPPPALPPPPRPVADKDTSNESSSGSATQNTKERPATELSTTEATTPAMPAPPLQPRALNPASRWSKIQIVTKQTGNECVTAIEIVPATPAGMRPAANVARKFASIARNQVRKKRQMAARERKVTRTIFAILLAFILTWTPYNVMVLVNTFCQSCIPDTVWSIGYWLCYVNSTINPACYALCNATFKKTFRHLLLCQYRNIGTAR
Method in brief: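 Assay system: HEK293 cells with M4 receptor and GIRK channels / Controls: carbachol and DMSO controls / Schedule: 1 h dye loading, 2 min kinetic read / Technique: kinetic fluorescence with BTC-AM dye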

Fluorescence slope, inactive:
CCOc1cccc(N2C(=O)CC(N(CCc3ccc(OC)c(OC)c3)C(=O)CC)C2=O)c1 (stereo not given) 0.00547
CCOC(=O)CNC(=O)CNC(=O)c1ccc(OCC(C)C)cc1 0.00522
COc1cc(C(=O)Nc2ccc(O)cc2C(=O)O)ccc1OC(C)=O 0.00561
Cc1cc(C)n(CC2CC(=O)N(c3ccc(F)c(Cl)c3)C2=O)n1 (stereo not given) 0.00494
COC(=O)c1ccc(C2/C(=C(\O)c3cccc(OC)c3)C(=O)C(=O)N2CCCN(C)C)cc1 (stereo not given) 0.006
CCCC(CCC(=O)Nc1ccc(C(=O)OCC)cc1)C(=O)O (stereo not given) 0.0051
C=C(C)CSc1nc(N)c2c3c(sc2n1)CCC3 0.00788
CCCCOC(=O)CCc1nc2ccccc2[nH]1 0.00514
CCc1nc2c(sc3nc(N4CCOCC4)c4c(c32)CC(C)(C)OC4)c(=O)o1 0.00481
COc1ccccc1-n1c(N)c(C(=O)NCC2CCCO2)c2nc3ccccc3nc21 (stereo not given) 0.00576
CCC(=O)NC1(C(F)(F)F)C(=O)Nc2c1c(=O)[nH]c(=O)n2Cc1ccco1 (stereo not given) 0.00505
Cn1c(=O)[nH]c2cc(Cl)cnc21 0.00408
O=C(COc1ccc(-c2nnc(N3CCCCC3)c3ccccc23)cc1)N1CCCCC1 0.00419
Cc1cccc(-c2nc(C#N)c(NC3CCCCC3)o2)c1 0.00501
CCCCSc1nnc2n(CCc3ccccc3)c(=O)c3c4c(sc3n12)COC(C)(C)C4 0.00807
CCCCc1nc(NCC2CCCO2)c(C#N)c2c1COC(C)(C)C2 (stereo not given) 0.00404
Clc1ccc(-n2ncc3c(N4CCCC4)ncnc32)cc1 0.00915
COCCOC(=O)c1c(C)oc2ccc(OC(=O)COc3c(F)c(F)c(F)c(F)c3F)cc12 0.0112
CCc1cc(=O)oc2cc(C)c(CN3CCCC3)c(O)c12 0.00438
O=c1[nH]c2sc3c(c2c(=O)n1Cc1ccccc1)CCC3 0.00552
CCOC(=O)CCNc1n[nH]c(=O)[nH]c1=O 0.00518
COc1ccc(C2C=C(c3ccc(C)cc3)Nc3ncnn32)cc1 (stereo not given) 0.00462
CCc1nc(N2CCOCC2)c(C#N)c2c1CCCC2 0.00431
COc1ccccc1C1/C(=C(/O)c2ccc(C)cc2)C(=O)C(=O)N1CCN1CCOCC1 (stereo not given) 0.0067
N#CC(C#N)C(c1ccsc1)c1c(-c2ccccc2)[nH][nH]c1=O (stereo not given) 0.00622
O=C(c1ccc(=O)oc1)N1CCN(C(c2ccccc2)c2ccccc2)CC1 0.00524
Nc1ccc2c3c(cccc13)CC2 0.00407
COCCNC(=O)C(C#N)c1nc2ccccc2nc1N1CCN(Cc2ccc3c(c2)OCO3)CC1 (stereo not given) 0.00436
Cc1ccc(Cn2ncc3c(N4CCN(Cc5ccc(Cl)cc5)CC4)ncnc32)cc1 0.00938
COC(=O)c1[nH]c2ccc(Cl)cc2c1NC(=O)C1CC1 0.00568
CCCOc1ccccc1C(=O)NCCCC(=O)O 0.00573
CCCOc1cccc(C2/C(=C(/O)c3ccc(F)cc3)C(=O)C(=O)N2CCN(C)C)c1 (stereo not given) 0.00611
CCN(CC)c1nc(C)c2c(c1C#N)CC(C)(C)OC2 0.00447
CCC(=O)N(Cc1cccs1)C1CCOC(C)(C)C1 (stereo not given) 0.00514
CCC(=O)Nc1c(C#N)c2nc3ccccc3nc2n1C1CCCCC1 0.00526
O=C(CN1C(=O)c2ccccc2S1(=O)=O)NCCSCc1ccco1 0.00395
CC12CN3CC(C)(CN(C1)C3c1ccc(Br)cc1O)C2 (stereo not given) 0.00399
Clc1ccc(COc2ccccn2)c(Cl)c1 0.00573
CC1(C)NC(=O)N(CC(O)COc2cc3ccccc3cc2C(=O)N2CCCCC2)C1=O (stereo not given) 0.00552
Cc1ccc(N(CN2C(=O)C3CC=CCC3C2=O)C(=O)c2ccco2)cc1Cl (stereo not given) 0.00483
